Measurements from ChEMBL document CHEMBL1121917, “Structure--activity relationships in a broad-spectrum anthelmintic series. Acid chloride phenylhydrazones. 1. Aryl substitutions and chloride variations” (1981).

Columns and labels:
[1] = species: Canis familiaris; experiment: Percent reduction in Uncinaria eggs per gram, after treatment of 100 mg/dog dose of compound in a single treatment; assay type: functional, Canis lupus familiaris, Egg
[2] = species: Canis familiaris; experiment: Percentt reduction in Toxascaris eggs per gram, after treatment of 100 mg/dog dose of compound in a single treatment; assay type: functional, Canis lupus familiaris, Egg
[3] = species: Canis familiaris; experiment: Percent reduction in Ancylostoma eggs per gram, after treatment of 100 mg/dog dose of compound in a single treatment; assay type: functional, Canis lupus familiaris, Egg
Procedure, shortened: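 Dogs naturally infected with Toxascaris leonina were experimentally infected with mixed Ancylostoma caninum and Uncinaria stenocephala larvae. Finely ground compound was given orally in gelatin capsules. Fecal egg counts were taken three times before and three times after treatment, and activity was taken as the fall in egg counts.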

[4] = species: Mus musculus; experiment: Percent clearance of Nematospiroides dubius from mouse after oral treatment of 1.87 mg/mouse/day; assay type: functional
Procedure, shortened: (§1)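 Mice naturally carrying Syphacia obvelata were experimentally infected with Nematospiroides dubius and Hymenolepis nana, then grouped after a 2-week prepatency. Finely ground compound was suspended in aqueous 0.10% carboxymethylcellulose, 0.04% polysorbate 80 and 0.0042% polyparaben, and 0.1 mL was given orally by cannula once daily for 4 days to five mice. Necropsy followed 2 days later, scoring presence or absence of each parasite. Control clearance was subtracted from the treated clearance.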

[5] = system: Ovis aries; experiment: Percent reduction in Trichostrongylus eggs per gram, after treatment with 350 mg/kg dose of compound perorally in sheep; assay type: functional, Egg; conditions: route oral
[6] = system: Ovis aries; experiment: Percent reduction in Trichostrongylus eggs per gram, after treatment with 400 mg/kg dose of compound perorally in sheep; assay type: functional, Egg; conditions: route oral
Procedure, shortened: (§2)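 Naturally parasitized lambs, dosed orally either with a suspension by stomach tube or with finely ground compound in gelatin capsules by balling gun. Activity was scored by the clinical test method, meaning a significant fall in helminth egg counts after treatment.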

[7] = system: Ovis aries; experiment: Percent reduction in Trichostrongylus eggs per gram, after treatment with 450 mg/kg dose of compound perorally in sheep; assay type: functional, Egg; conditions: route oral; procedure, shortened: as §2
[8] = system: Ovis aries; experiment: Percent reduction in Trichostrongylus eggs per gram, treatment of 100 mg/kg dose of compound perorally in sheep; assay type: functional, Egg; conditions: route oral
[9] = system: Ovis aries; experiment: Percent reduction in Trichuris eggs per gram, after treatment of 100 mg/kg dose of compound perorally in sheep; assay type: functional, Egg; conditions: route oral
[10] = system: Ovis aries; experiment: Percent reduction in Trichuris eggs per gram, after treatment of with 200 mg/kg dose of compound perorally in sheep; assay type: functional, Egg; conditions: route oral
[11] = system: Ovis aries; experiment: Percent reduction in Trichuris eggs per gram, after treatment with 400 mg/kg dose of compound perorally in sheep; assay type: functional, Egg; conditions: route oral; procedure, shortened: as §2
[12] = system: Ovis aries; experiment: Percent reduction in Haemonchus eggs per gram, after treatment of 250 mg/kg dose of compound perorally in sheep; assay type: functional, Egg; conditions: route oral
Procedure, shortened: (§3)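 Naturally parasitized lambs received compound orally, either as the aqueous suspension by stomach tube or as finely ground powder in gelatin capsules by balling gun. Activity was judged by the clinical test method, as a significant decrease in posttreatment helminth egg counts.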

[13] = system: Ovis aries; experiment: Percent reduction in Strongyloides eggs per gram, after treatment of 100 mg/kg dose of compound perorally in sheep; assay type: functional, Egg; conditions: route oral; procedure, shortened: as §2
[14] = system: Ovis aries; experiment: Percent reduction in Strongyloides eggs per gram, after treatment with 450 mg/kg dose of compound perorally in sheep; assay type: functional, Egg; conditions: route oral; procedure, shortened: as §2
[15] = system: Ovis aries; experiment: Percent reduction in Haemonchus eggs per gram, after treatment of 200 mg/kg dose of compound perorally in sheep; assay type: functional, Egg; conditions: route oral; procedure, shortened: as §3
[16] = system: Ovis aries; experiment: Percent reduction in Nematodirus eggs per gram, after treatment with 250 mg/kg dose of compound perorally in sheep; assay type: functional, Egg; conditions: route oral
Procedure, shortened: (§4)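 Naturally parasitized lambs were dosed orally at the stated mg/kg. Dosing was either as a suspension of finely ground compound by stomach tube, or as ground compound weighed into gelatin capsules and given by balling gun. Activity was scored by the clinical test method: the decrease in posttreatment helminth eggs per gram.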

[17] = system: Ovis aries; experiment: Percent reduction in Nematodirus eggs per gram, after treatment with 350 mg/kg dose of compound perorally in sheep; assay type: functional, Egg; conditions: route oral; procedure, shortened: as §4
[18] = system: Ovis aries; experiment: Percent reduction in Nematodirus eggs per gram, after treatment with 400 mg/kg dose of compound perorally in sheep; assay type: functional, Egg; conditions: route oral; procedure, shortened: as §4
[19] = system: Ovis aries; experiment: Percent reduction in Oesophagostomum eggs per gram, after treatment of 100 mg/kg dose of compound perorally in sheep; assay type: functional, Egg; conditions: route oral; procedure, shortened: as §4
[20] = system: Ovis aries; experiment: Percent reduction in Haemonchus eggs per gram, after treatment with 450 mg/kg dose of compound perorally in sheep; assay type: functional, Egg; conditions: route oral; procedure, shortened: as §4
[21] = system: Ovis aries; experiment: Percent reduction in Moniezia eggs per gram, after treatment of 200 mg/kg dose of compound perorally in sheep; assay type: functional, Egg; conditions: route oral; procedure, shortened: as §4
[22] = system: Ovis aries; experiment: Percent reduction in Moniezia eggs per gram, after treatment with 400 mg/kg dose of compound perorally in sheep; assay type: functional, Egg; conditions: route oral; procedure, shortened: as §4
[23] = system: Ovis aries; experiment: Percent reduction in Nematodirus eggs per gram, after treatment of 200 mg/kg dose of compound perorally in sheep; assay type: functional, Egg; conditions: route oral; procedure, shortened: as §4
[24] = system: Ovis aries; experiment: Percent reduction in Nematodirus eggs per gram, after treatment of 100 mg/kg dose of compound perorally in sheep; assay type: functional, Egg; conditions: route oral; procedure, shortened: as §4
[25] = system: Ovis aries; experiment: Percent reduction in Strongyloides eggs per gram, after treatment with 350 mg/kg dose of compound perorally in sheep; assay type: functional, Egg; conditions: route oral; procedure, shortened: as §2
[26] = system: Ovis aries; experiment: Percent reduction in Strongyloides eggs per gram, after treatment with 400 mg/kg dose of compound perorally in sheep; assay type: functional, Egg; conditions: route oral; procedure, shortened: as §2
[27] = system: Ovis aries; experiment: Percent reduction in Ostertagia eggs per gram, after treatment with 350 mg/kg dose of compound perorally in sheep; assay type: functional, Egg; conditions: route oral; procedure, shortened: as §2
[28] = system: Ovis aries; experiment: Percent reduction in Ostertagia eggs per gram, after treatment with 400 mg/kg dose of compound perorally in sheep; assay type: functional, Egg; conditions: route oral; procedure, shortened: as §2
[29] = system: Ovis aries; experiment: Percent reduction in Ostertagia eggs per gram, after treatment with 450 mg/kg dose of compound perorally in sheep; assay type: functional, Egg; conditions: route oral; procedure, shortened: as §2
[30] = system: Ovis aries; experiment: Percent reduction in Trichostrongylus eggs per gram, after ral treatment of 200 mg/kg dose of compound perorally in sheep; assay type: functional, Egg; conditions: route oral; procedure, shortened: as §2
[31] = system: Ovis aries; experiment: Percent reduction in Trichostrongylus eggs per gram, after oral treatment of 250 mg/kg dose of compound perorally in sheep; assay type: functional, Egg; procedure, shortened: as §2
[32] = system: Ovis aries; experiment: Percent reduction in Oesophagostomum eggs per gram, after treatment with 350 mg/kg dose of compound perorally in sheep; assay type: functional, Egg; conditions: route oral; procedure, shortened: as §4
[33] = system: Ovis aries; experiment: Percent reduction in Oesophagostomum eggs per gram, after treatment with 400 mg/kg dose of compound perorally in sheep; assay type: functional, Egg; conditions: route oral; procedure, shortened: as §4
[34] = system: Ovis aries; experiment: Percent reduction in Ostertagia eggs per gram, after oral treatment of 250 mg/Kg dose of compound perorally in sheep; assay type: functional, Egg; procedure, shortened: as §4
[35] = system: Ovis aries; experiment: Percent reduction in Haemonchus eggs per gram, after oral treatment of 100 mg/kg dose of compound perorally in sheep; assay type: functional, Egg; procedure, shortened: as §3
[36] = system: Ovis aries; experiment: Percent reduction in Oesophagostomum eggs per gram, after treatment of 200 mg/kg dose of compound perorally in sheep; assay type: functional, Egg; conditions: route oral; procedure, shortened: as §4
[37] = system: Ovis aries; experiment: Percent reduction in Oesophagostomum eggs per gram, after treatment with 250 mg/kg dose of compound perorally in sheep; assay type: functional, Egg; conditions: route oral; procedure, shortened: as §4
[38] = system: Ovis aries; experiment: Percent reduction in Trichuris eggs per gram, after treatment with 250 mg/kg dose of compound perorally in sheep; assay type: functional, Egg; conditions: route oral; procedure, shortened: as §2
[39] = system: Ovis aries; experiment: percent reduction in Strongyloides eggs per gram, after treatment with 250 mg/kg dose of compound perorally in sheep; assay type: functional, Egg; conditions: route oral
[40] = system: Ovis aries; experiment: Percent reduction in Ostertagia eggs per gram, after treatment of 200 mg/kg dose of compound perorally in sheep; assay type: functional, Egg; conditions: route oral; procedure, shortened: as §4
[41] = system: Ovis aries; experiment: Percent reduction in Cooperia eggs per gram, after treatment of 100 mg/kg dose of compound perorally in sheep; assay type: functional, Egg; conditions: route oral; procedure, shortened: as §3
[42] = system: Ovis aries; experiment: Percent reduction in Cooperia eggs per gram, after treatment of 200 mg/kg dose of compound perorally in sheep; assay type: functional, Egg; conditions: route oral; procedure, shortened: as §3
[43] = system: Ovis aries; experiment: Percent reduction in Cooperia eggs per gram, after treatment with 400 mg/kg dose of compound perorally in sheep; assay type: functional, Egg; conditions: route oral; procedure, shortened: as §3
[44] = system: Ovis aries; experiment: Percent reduction in Strongyloides eggs per gram, after treatment of 200 mg/kg dose of compound perorally in sheep; assay type: functional, Egg; conditions: route oral; procedure, shortened: as §2
[45] = system: Ovis aries; experiment: Percent reduction in Ostertagia eggs per gram, after treatment of 100 mg/kg dose of compound perorally in sheep; assay type: functional, Egg; conditions: route oral; procedure, shortened: as §4
[46] = species: Mus musculus; experiment: Percent clearance of Hymenolepis nana from mouse after oral treatment of 1.87 mg/mouse/day; assay type: functional; procedure, shortened: as §1
[47] = system: Ovis aries; experiment: Percent reduction in Trichuris eggs per gram, after treatment with 450 mg/kg dose of compound perorally in sheep; assay type: functional, Egg; conditions: route oral; procedure, shortened: as §2
[48] = system: Ovis aries; experiment: Percent reduction in Haemonchus eggs per gram, after treatment with 400 mg/kg dose of compound perorally in sheep; assay type: functional, Egg; conditions: route oral; procedure, shortened: as §4
[49] = system: Ovis aries; experiment: Percent reduction in Trichuris eggs per gram, after treatment with 350 mg/kg dose of compound perorally
[50] = species: Mus musculus; experiment: Percent clearance of Nematospiroides dubius from mouse after oral treatment of 0.12 mg/mouse/day; assay type: functional; procedure, shortened: as §1
[51] = species: Mus musculus; experiment: Percent clearance of Hymenolepis nana from mouse after oral treatment of 0.12 mg/mouse/day; assay type: functional; procedure, shortened: as §1

FC(F)(F)c1cccc(/C(Cl)=N/Nc2ccccc2)c1
29%: Reduction [16]
99%: Reduction [15] | Reduction [30]
100%: Reduction [1] | Reduction [2] | Reduction [3] | Reduction [5] | Reduction [6] | Reduction [7] | Reduction [14] | Reduction [17] | Reduction [18] | Reduction [19] | Reduction [20] | Reduction [21] | Reduction [22] | Reduction [23] | Reduction [24] | Reduction [25] | Reduction [26] | Reduction [27] | Reduction [28] | Reduction [29] | Reduction [32] | Reduction [33] | Reduction [36] | Reduction [40] | Reduction [41] | Reduction [42] | Reduction [43] | Reduction [44] | Reduction [48]
59%: Reduction [39]
75%: Parasite_Clearance [46]
35%: Reduction [9]
86%: Reduction [34]
98%: Reduction [13] | Reduction [35] | Reduction [45]
71%: Reduction [31]
91%: Reduction [37]
0%: Parasite_Clearance [4] | Reduction [10] | Reduction [47] | Reduction [49]
57%: Reduction [38]
84%: Reduction [12]
62%: Reduction [11]
97%: Reduction [8]

Cc1cccc(/C(Cl)=N/Nc2ccccc2)c1
0%: Parasite_Clearance [50] | Parasite_Clearance [51]
